From ChEMBL document CHEMBL1144899, “Influence of phenyl ring disubstitution on bisbenzimidazole and terbenzimidazole cytotoxicity: synthesis and biological evaluation as radioprotectors” (2003) come the findings set out here.

“And” between values parts separate entries of the source, which are not always exact repeats. Equal values may be shown once.

Assay [1] concerns Nucleic Acid. Nature of the assay: DNA binding property using 100(uM) of calf thymus DNA (CTDNA) and at 10(uM) was determined. It counts as nucleic-acid assay. The note with it: Bos taurus. A digest of the protocol: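 Calf thymus DNA (100 μM) with ligand at drug/DNA ratio r = 0.1 (10 μM drug) in 2 mM sodium cacodylate buffer, equilibrated 25 min. Thermal melting by absorbance at 260 nm, heated 25 to 100 °C at 0.5 °C/min; Tm taken as the midpoint of normalized curves, ΔTm relative to DNA alone. UV absorption (200–500 nm) and fluorescence emission spectra also recorded.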

Assay [2] has as its system Nucleic Acid. The assay can be described thus: DNA binding property using 100(uM) of calf thymus DNA (CTDNA) and at 100(uM) was determined. It counts as nucleic-acid assay. The note with it: Bos taurus.
The nature of assay [3]: In Vitro Cytotoxicity against BMG-1 (Human brain malignant glioma cell line with a DNA index of 0.96; wild type TP 53) using Macrocolony assay at 10 uM […]. The class given is functional. A digest of the protocol:
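BMG-1 glioma cells in DMEM with 5% fetal calf serum at 37 °C, exponential phase, 24 h after plating. Drug (0.1, 1, 10 or 100 μM) given for 1 h, then washed off. 200–1200 cells plated and grown 8–10 days at 37 °C in 5% CO2. Colonies fixed in methanol and stained with crystal violet; colonies over 50 cells counted and expressed as percent of control.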

The species entered for a further assay is Homo sapiens. The assay can be described thus: In Vitro Cytotoxicity against BMG-1 (Human glioma cell line with a DNA index of 0.96; wild type TP 53) using MTT assay at 100 uM at 72 hours; No effect on the proliferation kinetics of BMG-1 cells. It counts as functional, cell-based. A general note: Formazan colour is commonly taken as a measure of viable cells.

The nature of assay [4]: Percent cell kill against BMG-1 (Human brain malignant glioma cell line with a DNA index of 0.96; wild type TP 53) at 1 hour incubation at 100 (uM).
Assay [5] in a line: In Vitro Cytotoxicity against BMG-1 (Human glioma cell line with a DNA index of 0.96; wild type TP 53) using Macrocolony assay (clonogenicity) at 100 uM at 72 hours. The note with it: read-out: Survival. The class given is functional.
Assay [6] can be described thus: (§1) In Vitro Cytotoxicity against BMG-1 (Human glioma cell line with a DNA index of 0.96; wild type TP 53) using Irradiation procedures followed by Macrocolony assay at 10 Gy and 10 (uM). It counts as functional. A digest of the protocol: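 Exponentially growing BMG-1 cells, 24 h after plating, given 10 μM ligand 1 h before irradiation. Co-60 gamma irradiation (2, 5 or 10 Gy) at room temperature in growth medium at 0.5–1.2 Gy/min. Cells then plated and colonies of more than 50 cells counted after 8–10 days. Survival expressed as percent of cells irradiated at the same dose without ligand.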

The nature of assay [7]: In Vitro Cytotoxicity against BMG-1 (Human glioma cell line with a DNA index of 0.96; wild type TP 53) using Irradiation procedures followed by Macrocolony assay at 5Gy and 10 (uM) at 24 hr. The class given is functional. Particulars: in the assay text read “growth kinetics” for “Macrocolony assay”.
The nature of assay [8]: In Vitro Cytotoxicity against BMG-1 (Human glioma cell line with a DNA index of 0.96; wild type TP 53) using Irradiation procedures followed by Macrocolony assay at 2 Gy and 10 (uM). It counts as functional. In outline:
(§2)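 Exponential BMG-1 (24 h after plating) given 10 μM drug 1 h before irradiation. Co-60 gamma rays at room temperature in growth medium, 0.5–1.2 Gy/min, at 2, 5 or 10 Gy. Cells plated for macrocolony assay, 8–10 days at 37 °C in 5% CO2; crystal violet-stained colonies >50 cells counted; survival as percent of irradiated control at each dose.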

Assay [9] in a line: In Vitro Cytotoxicity against BMG-1 (Human brain malignant glioma cell line with a DNA index of 0.96; wild type TP 53) using Macrocolony assay (clonogenicity) at 100 uM at 72 hours. Particulars: read-out: Survival. The class given is functional.
A short description of assay [10]: In Vitro Cytotoxicity against BMG-1 (Human glioma cell line with a DNA index of 0.96; wild type TP 53) using Irradiation procedures followed by Macrocolony assay at 5Gy and 10 (uM). The class given is functional. In outline: as §2
Assay [11] can be described thus: as §1. It counts as functional. A digest of the protocol:
as §2
This is another data set of the same source.

A short description of assay [12]: Percent cell kill against BMG-1 (Human brain malignant glioma cell line with a DNA index of 0.96; wild type TP 53) at 1 hour incubation at 10 (uM).
The nature of assay [13]: In Vitro Cytotoxicity against BMG-1 (Human brain malignant glioma cell line with a DNA index of 0.96; wild type TP 53) using MTT assay at 100 uM at 24 hours.
Assay [14] in a line: In Vitro Cytotoxicity against BMG-1 (Human brain malignant glioma cell line with a DNA index of 0.96; wild type TP 53) using MTT assay at 10 uM at 72 hours. The class given is functional. A digest of the protocol:
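Then MTT at 0.5 mg/mL final for 2 h at 37 °C; formazan dissolved in DMSO; absorbance read at 570 nm against 630 nm reference; results as percent survival.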

A word on the ΔTm: it is the shift of the melting midpoint relative to a reference. With `COc1ccc(-c2nc3cc(-c4nc5cc(N6CCN(C)CC6)ccc5[nH]4)ccc3[nH]2)cc1OC`, in the assay with Nucleic Acid [1], the Lambda-em worked out at 500 nm and the Lambda-ex came out at 340 nm. Moreover, in the assay on Nucleic Acid [2], the Lambda-em amounted to 484 nm, the Lambda-ex was 354 nm, the Tm came out at 76.4 °C and the ΔTm worked out at 6.4 °C. The molecule also displayed a Protection in assay [3] of 82%. The NA result in the assay filed under Homo sapiens is “No effect on the proliferation kinetics of BMG-1 cells”. Moreover, in assay [4], the Cell kill % was 27%. The viability at 100 µM in assay [5] was determined as 73%. Also, in assay [6], the Protection is 100%. Besides, the Protection in assay [7] is 84%.
As to `COc1cc(-c2nc3cc(-c4nc5cc(-c6nc7cc(N8CCN(C)CC8)ccc7[nH]6)ccc5[nH]4)ccc3[nH]2)ccc1O`, the Lambda-em is 500 nm in the assay on Nucleic Acid [1]; 418 nm and 441 nm in the assay on Nucleic Acid [2]. Further, the Lambda-ex is 350 nm with Nucleic Acid [1]; 356 nm and 391 nm with Nucleic Acid [2]. The Tm in the assay with Nucleic Acid [2] worked out at 78 °C. In addition, the ΔTm in the assay on Nucleic Acid [2] came to 8 °C. Further, the Protection stood at 37% in assay [3] and 100% in assay [7]. The Survival stood at 24% in assay [8], 37% in assay [10] and 100% in assay [11]. The viability at 100 µM in assay [9] amounted to 92%. For the same molecule, the NA entry in the assay listed under Homo sapiens was “No effect on the proliferation kinetics of BMG-1 cells”.
For `CCOc1ccc(-c2nc3cc(-c4nc5cc(N6CCN(C)CC6)ccc5[nH]4)ccc3[nH]2)cc1`, the Lambda-em was determined as 500 nm in the assay with Nucleic Acid [1] and 484 nm in the assay with Nucleic Acid [2]. Further, the Lambda-ex was 340 nm with Nucleic Acid [1] and 354 nm in the assay on Nucleic Acid [2]. Moreover, the Tm in the assay on Nucleic Acid [2] was 76 °C. In addition, the ΔTm in the assay with Nucleic Acid [2] was 6 °C. The Cell kill % in [12] stood at 55%; in assay [4], 90%. In addition, the Lysis in assay [13] is reported as 77%. The Survival in [8] is reported as 10%; in [10], 15%; in assay [11] it was 15%. Also, the viability at 100 µM in assay [9] came out at 10%. In assay [14], this molecule returned a Killed of 35%.
